These results are taken from ChEMBL document CHEMBL4480441, “Discovery and development of novel rhodanine derivatives targeting enoyl-acyl carrier protein reductase” (Bioorg Med Chem, 2019).

≈ marks a conversion by molar mass, not a printed value.

Data set [1] deals with Mycobacterium tuberculosis. Kind of data set: Antitubercular activity against Mycobacterium tuberculosis measured after 48 hrs by luminescence based serial dilution method. In kind it is functional.
Data set [2] addresses T1, Enoyl-[acyl-carrier-protein] reductase [NADH] (Mycobacterium tuberculosis, UniProt P9WGR1).
T1 sequence (P9WGR1 whole entry): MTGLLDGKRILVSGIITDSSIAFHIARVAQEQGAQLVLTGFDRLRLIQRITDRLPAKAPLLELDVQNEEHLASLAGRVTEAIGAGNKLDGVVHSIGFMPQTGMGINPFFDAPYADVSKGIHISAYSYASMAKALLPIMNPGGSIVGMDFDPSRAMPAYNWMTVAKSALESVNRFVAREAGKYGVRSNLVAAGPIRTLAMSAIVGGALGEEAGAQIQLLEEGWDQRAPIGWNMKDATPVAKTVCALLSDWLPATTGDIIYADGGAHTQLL
In words: Inhibition of recombinant Mycobacterium tuberculosis InhA expressed in Escherichia coli […] pLysS using trans-2-decenoyl-N-acetylcysteamine as substrate by spectrophotometric method.

The next data set has as its system Pseudomonas aeruginosa. Kind of data set: Antimicrobial activity against Pseudomonas aeruginosa […] measured after 48 hrs by p-iodonitrotetrazolium violet dye based serial dilution test. In kind it is functional.
In data set [3] the test system is Staphylococcus aureus. In words: Antimicrobial activity against […] Staphylococcus aureus ATCC 29213 measured after 48 hrs. In kind it is functional. Conditions: ATCC 29213, 48 h. A digest of the protocol:
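Brucella broth with 10% heat-inactivated horse serum. Inoculum of 1×10^5 bacteria per well, exposed to a range of compound concentrations at 37 °C for 48 h. Absorbance read at 590 nm. Drug-free wells served as growth control and medium-only wells as blank. MIC is the concentration giving 80% growth inhibition.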

For data set [4], the system named is Staphylococcus aureus. In words: Antimicrobial activity against methicillin-sensitive Staphylococcus aureus ATCC 25923 measured after 48 hrs. In kind it is functional. Conditions: ATCC 25923, 48 h. A digest of the protocol: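 Brucella broth with 10% heat-inactivated horse serum. Inoculum of 1×10^5 bacteria per well, exposed to a range of compound concentrations for 48 h at 37 °C. Read as absorbance at 590 nm, with compound-free wells as control and medium-only wells as blank. Percent growth inhibition was calculated, and the concentration giving 80% inhibition was taken as the MIC.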

Data set [5] in a line: Cytotoxicity against HEK293 cells after 48 hrs by MTT assay. In kind it is cell-based. Particulars: human, read-out: MIC.
The target of data set [6] is T2, 3-oxoacyl-[acyl-carrier-protein] synthase 3 (Escherichia coli, UniProt C3TDZ2).
T2 sequence (C3TDZ2 whole entry): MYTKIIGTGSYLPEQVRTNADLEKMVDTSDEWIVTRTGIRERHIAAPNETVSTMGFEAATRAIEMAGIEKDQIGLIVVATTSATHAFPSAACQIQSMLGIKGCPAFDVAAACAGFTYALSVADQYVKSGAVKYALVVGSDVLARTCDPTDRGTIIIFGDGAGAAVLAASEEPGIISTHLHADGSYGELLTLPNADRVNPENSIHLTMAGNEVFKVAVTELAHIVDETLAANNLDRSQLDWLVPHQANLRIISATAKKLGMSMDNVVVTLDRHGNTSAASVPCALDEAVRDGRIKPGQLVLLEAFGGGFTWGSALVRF
Kind of data set: Inhibition of Escherichia coli KAS3 expressed in Escherichia coli BL21(DE3).

The next data set addresses DNA gyrase (Escherichia coli, UniProt P0AES4+P0AES6). In words: Inhibition of Escherichia coli DNA gyrase assessed as reduction in enzyme-mediated supercoiling of relaxed pBR322 DNA measured after 60 mins by electrophoresis method. Format: protein-complex assay.

A word on the MIC: it is the lowest concentration found to suppress growth. Broadly, the IC50 is the concentration that inhibits the measured activity by half. In turn, `COc1ccc(C(=O)CN2C(=O)/C(=C\c3ccccc3OC)SC2=S)cc1` displayed an MIC in data set [1] of 9.27 µM (≈ 3.7 µg/mL). Also, the IC50 in data set [2] was 16.8 µM.

For the compound `COc1ccccc1/C=C1/SC(=S)N(CC(=O)c2ccccc2)C1=O`, the lowest concentration to inhibit growth in data set [1] (MIC) was 30.4 µM (≈ 11.2 µg/mL). The IC50 in data set [2] came out at 28.1 µM.

`CC(=O)Nc1ccc(/C=C2/SC(=S)N(CC(=O)c3ccccc3)C2=O)cc1`: in data set [1], it took 3.18 µM (≈ 1.26 µg/mL) to inhibit growth (MIC). Further, the IC50 in data set [2] worked out at 11.6 µM.

The compound `O=C(CN1C(=O)/C(=C\c2ccc(F)cc2)SC1=S)c1ccccc1` registered an MIC in data set [1] of 57.4 µM (≈ 20.5 µg/mL). Moreover, in data set [2], the IC50 is 55 µM.

`O=C(CN1C(=O)/C(=C\c2ccc(Cl)cc2)SC1=S)c1ccccc1` came in with an MIC in data set [1] of 48.2 µM (≈ 18 µg/mL). Further, the IC50 in data set [2] was 50.1 µM.

For the compound `O=C(CN1C(=O)/C(=C\c2ccccc2)SC1=S)c1ccccc1`, the MIC in data set [1] came to 32.3 µM (≈ 11 µg/mL). For the same compound, the IC50 in data set [2] stood at 40.2 µM.

Take `O=C(CN1C(=O)/C(=C\c2ccc([N+](=O)[O-])cc2)SC1=S)c1ccccc1`: the MIC in data set [1] is 36.5 µM (≈ 14 µg/mL). In data set [2], the IC50 came to 43.5 µM.

With `COc1ccc(/C=C2/SC(=S)N(CC(=O)c3ccccc3)C2=O)cc1`, the MIC in data set [1] came out at 2.95 µM (≈ 1.09 µg/mL); in the data set with Pseudomonas aeruginosa it was 4.83 µM (≈ 1.78 µg/mL); against Staphylococcus aureus [3] it was 4.15 µM (≈ 1.53 µg/mL); in the data set with Staphylococcus aureus [4], 4.28 µM (≈ 1.58 µg/mL). In addition, in data set [5], the MCC at 48 h was 167 µM. Besides, the IC50 in data set [2] is 8.24 µM.

The compound `O=C(CN1C(=O)/C(=C\c2ccc(Br)cc2)SC1=S)c1ccccc1` registered an MIC in data set [1] of 21.1 µM (≈ 8.83 µg/mL). The IC50 in data set [2] was 23.9 µM.

On to `COc1cc(/C=C2/SC(=S)N(CC(=O)c3ccccc3)C2=O)cc(OC)c1OC`, for which the minimum inhibitory concentration (MIC) was 0.38 µM (≈ 0.163 µg/mL) in data set [1], 5.41 µM (≈ 2.32 µg/mL) in the data set with Pseudomonas aeruginosa, 7.2 µM (≈ 3.09 µg/mL) against Staphylococcus aureus [3] and 4.61 µM (≈ 1.98 µg/mL) with Staphylococcus aureus [4]. The IC50 in data set [6] was 780 µM; on DNA gyrase, greater than 1000 µM; in data set [2] it was 3.12 µM. Moreover, in data set [5], the MCC at 48 h is greater than 200 µM.

`COc1ccc(C(=O)CN2C(=O)/C(=C\c3ccccc3Cl)SC2=S)cc1` returned an MIC in data set [1] of 7.83 µM (≈ 3.16 µg/mL). For the same compound, the IC50 in data set [2] was 15.3 µM.

As to `COc1ccc(C(=O)CN2C(=O)/C(=C\c3ccc(Br)cc3)SC2=S)cc1`, in data set [1], inhibition of growth (MIC) required 4.04 µM (≈ 1.81 µg/mL). Further, the IC50 in data set [2] worked out at 12.1 µM.

Consider `O=C(CN1C(=O)/C(=C\c2ccc(O)cc2)SC1=S)c1ccccc1`, for which, in data set [1], the MIC was 33.1 µM (≈ 11.8 µg/mL). Further, in data set [2], the IC50 is 35.3 µM.

For the compound `O=C(CN1C(=O)/C(=C\c2ccccc2Cl)SC1=S)c1ccccc1`, in data set [1], the MIC stood at 25.5 µM (≈ 9.53 µg/mL). For the same compound, the IC50 in data set [2] came out at 25.8 µM.

In data set [1], `O=C(CN1C(=O)/C(=C\c2cccc(Cl)c2)SC1=S)c1ccccc1` yielded an MIC of 40.9 µM (≈ 15.3 µg/mL). Also, the IC50 in data set [2] was determined as 47.3 µM.

`CN(C)c1ccc(/C=C2/SC(=S)N(CC(=O)c3ccccc3)C2=O)cc1` registered an MIC in data set [1] of 12.6 µM (≈ 4.82 µg/mL). In addition, the IC50 in data set [2] is 17.4 µM.

In turn, `COc1ccc(C(=O)CN2C(=O)/C(=C\c3ccc(F)cc3)SC2=S)cc1` showed an MIC in data set [1] of 17.8 µM (≈ 6.9 µg/mL). Moreover, the IC50 in data set [2] is 20.1 µM.

`COc1cccc(/C=C2/SC(=S)N(CC(=O)c3ccccc3)C2=O)c1`: inhibition of growth in data set [1] (MIC) required 20.5 µM (≈ 7.57 µg/mL). Also, in data set [2], the IC50 came to 22.6 µM.

In turn, `Cc1ccc(/C=C2/SC(=S)N(CC(=O)c3ccccc3)C2=O)cc1` registered a minimal inhibitory concentration (MIC) in data set [1] of 15.1 µM (≈ 5.34 µg/mL). Besides, the IC50 in data set [2] was 17.5 µM.

In the case of `COc1ccc(C(=O)CN2C(=O)/C(=C\c3cccc(Cl)c3)SC2=S)cc1`, the MIC in data set [1] was 2.02 µM (≈ 0.816 µg/mL); in the data set with Pseudomonas aeruginosa it was 5.05 µM (≈ 2.04 µg/mL); with Staphylococcus aureus [3] it was 3.88 µM (≈ 1.57 µg/mL); against Staphylococcus aureus [4], 2.16 µM (≈ 0.872 µg/mL). The MCC at 48 h in data set [5] is greater than 200 µM. Moreover, in data set [2], the half-maximal inhibitory concentration (IC50) worked out at 7.84 µM.

With `COc1ccc(C(=O)CN2C(=O)/C(=C\c3cc(OC)c(OC)c(OC)c3)SC2=S)cc1`, the MIC in data set [1] came to 0.29 µM (≈ 0.133 µg/mL); in the data set on Pseudomonas aeruginosa, 0.95 µM (≈ 0.437 µg/mL); in the data set on Staphylococcus aureus [3] it was 1.54 µM (≈ 0.708 µg/mL); in the data set on Staphylococcus aureus [4] it was 1.24 µM (≈ 0.57 µg/mL). Also, the IC50 was 900 µM in data set [6], greater than 1000 µM at DNA gyrase and 2.55 µM in data set [2]. Moreover, the MCC at 48 h in data set [5] was greater than 200 µM.

Turning to `COc1ccc(C(=O)CN2C(=O)/C(=C\c3ccc(C)cc3)SC2=S)cc1`, the MIC in data set [1] is 0.49 µM (≈ 0.188 µg/mL); in the data set with Pseudomonas aeruginosa, 8.12 µM (≈ 3.11 µg/mL); against Staphylococcus aureus [3] it was 10.2 µM (≈ 3.91 µg/mL); in the data set with Staphylococcus aureus [4] it was 6.15 µM (≈ 2.36 µg/mL). Besides, the MCC at 48 h in data set [5] amounted to 195 µM. In data set [2], the IC50 came out at 5.02 µM.

As to `COc1ccc(C(=O)CN2C(=O)/C(=C\c3ccc(Cl)cc3)SC2=S)cc1`, in data set [1], the MIC is 8.62 µM (≈ 3.48 µg/mL). Besides, the half-inhibitory concentration (IC50) in data set [2] came to 16.5 µM.

Take `CC(/C=C1\SC(=S)N(CC(=O)O)C1=O)=C\c1ccccc1`: the MIC in data set [1] was greater than 200 µM. Besides, the IC50 in data set [2] is greater than 200 µM.

Consider `NNC(=O)c1ccncc1` [ISONIAZID], for which the MIC in data set [1] came out at 0.58 µM (≈ 0.0795 µg/mL); in the data set with Pseudomonas aeruginosa, 2.85 µM (≈ 0.391 µg/mL); in the data set on Staphylococcus aureus [3] it was 1.42 µM (≈ 0.195 µg/mL); in the data set on Staphylococcus aureus [4], 1.26 µM (≈ 0.173 µg/mL). Moreover, the IC50 in data set [6] was greater than 1000 µM; on DNA gyrase, greater than 1000 µM; in data set [2], 8.29 µM. Also, the MCC at 48 h in data set [5] amounted to 120 µM.

With `Oc1cc(Cl)ccc1Oc1ccc(Cl)cc1Cl` [TRICLOSAN], the MIC amounted to 8.65 µM (≈ 2.5 µg/mL) in data set [1], 1.25 µM (≈ 0.362 µg/mL) with Pseudomonas aeruginosa, 0.68 µM (≈ 0.197 µg/mL) in the data set on Staphylococcus aureus [3] and 0.39 µM (≈ 0.113 µg/mL) in the data set on Staphylococcus aureus [4]. For the same compound, the values for the IC50 (in data set [6]; on DNA gyrase) were 850 µM and greater than 1000 µM, respectively. In addition, in data set [5], the MCC at 48 h amounted to 20.5 µM.
